TNAP act DEA = activators of human TNAP at intermediate phosphate acceptor; P05186; purified TNAP, CDP-star luminescence, 100 mM DEA, 30 min; active compounds read high; scale: 0 levamisole-inhibited, 1 vehicle-only enzyme; 64,000 tested, under 10 active; activation factor at 20 µM;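 active means activation factor of at least 2 at 20 µM, relative to controls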
MT1-MMP txn act = activates MT1-MMP transcription; HT1080 MT1-MMP promoter luciferase reporter, luminescence, overnight; active compounds read high; activation factor at 10 µM; actives 0.16% (n = 86,000); AID 750;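 active means activation factor of at least 2 for MT1-MMP transcription at 10 µM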
RORA act = RORA (human) activation; CHO-K1 Gal4-RORA LBD luciferase reporter, luminescence; percent increase over mock-subtracted basal signal; activation, % at 10 µM; actives 1.5% (n = 65,000); AID 560;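 active means activation above the mean of all tested compounds plus 3 SD, cut at about 49% in these data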
MMP13 inh = blocks human MMP13 activity | P45452 | MMP-13 fTHP FRET cleavage, Mca fluorescence | inhibition, % at 4 µM | actives 0.07% (n = 65,000);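 active means inhibition above the mean of compound-free control plate wells plus 3 SD, cut at about 14% in these data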
SF1 activator = SF-1 (human) activation | actives 1.9% (n = 65,000) | activation, % at 10 µM | CHO-K1 Gal4-SF-1 LBD luciferase reporter; % increase over DMSO SF-1-specific signal;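 active means activation above the mean activation of all tested compounds plus 3 SD, cut at about 50% in these data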
Target sequence (Q13285 whole entry, looked up, the tested form may be a part): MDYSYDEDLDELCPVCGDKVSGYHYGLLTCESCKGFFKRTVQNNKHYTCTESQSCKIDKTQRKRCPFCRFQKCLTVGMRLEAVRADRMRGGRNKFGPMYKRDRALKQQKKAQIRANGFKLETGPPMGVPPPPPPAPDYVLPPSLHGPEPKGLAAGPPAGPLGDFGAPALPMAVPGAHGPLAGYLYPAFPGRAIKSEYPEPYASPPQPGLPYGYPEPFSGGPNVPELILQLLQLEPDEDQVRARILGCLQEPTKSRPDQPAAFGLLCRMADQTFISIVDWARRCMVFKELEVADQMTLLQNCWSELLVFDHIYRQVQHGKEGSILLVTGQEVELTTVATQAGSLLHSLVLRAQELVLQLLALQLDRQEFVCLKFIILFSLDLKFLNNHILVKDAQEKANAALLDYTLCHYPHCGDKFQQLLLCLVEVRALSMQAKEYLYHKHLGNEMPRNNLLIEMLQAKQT
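material = CHO-K1 cells with Gal4–hSF-1 LBD chimera plus Gal4-driven luciferase | compound = 10 µM single point, 1% DMSO | incubation = 20 h compound exposure at 37 °C after 1 h cell settling | measured by = SteadyLite luciferase luminescence | evaluation = percent activation relative to DMSO median and mock-transfected background | control set = DMSO negative control and −SF1 background wells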
Numbers stand for hits; n = inactive; x = no result shown. Shown are actives, neighbours in structure and some others; about 2.1% of the full set was active somewhere.

SMILES	TNAP act DEA	MT1-MMP txn act	RORA act	MMP13 inh	SF1 activator
COc1cccc(C2=CC(c3ccc(N(C)C)cc3)n3nnnc3N2)c1 (configuration not stated)	n	n	n	n	n
COc1cccc(-c2cc(C(=O)N3C(C)CCCC3C)no2)c1 (configuration not stated)	n	x	66.9	n	n
COc1ccc(N2CC(O)=C(c3nc4ccccc4s3)C2=N)c(OC)c1	n	n	n	n	n
Cc1ccc(C2CC2C(=O)NNC(=S)Nc2ccc(Cl)cc2)cc1 (configuration not stated)	x	n	x	x	x
COc1ccc(-c2nc(-c3ccccc3OC)no2)cc1OC	n	n	56	n	n
CCCCOc1ccc(N2C(=O)CC(NCCc3ccc(S(N)(=O)=O)cc3)C2=O)cc1 (configuration not stated)	x	n	x	x	x
CCOc1ccc(N2C(=O)c3ccccc3C2O)cc1 (configuration not stated)	n	n	n	n	69.4
Cc1ccc2[nH]c(-c3cccc(N)c3)cc2c1	n	n	55.0	n	51.3
COC(=O)c1ccc(C(NC(=O)OCc2ccccc2)/C(F)=C/[C@@H](C)C(=O)NC2CCCCC2)cc1 (some centres not stated)	x	n	x	x	x
Cc1ccc2cc(CN(Cc3ccco3)C(=O)c3cccs3)c(=O)[nH]c2c1	n	n	76	n	n
CC(=O)C(C)Oc1ccc2c3c(c(=O)oc2c1)CCCCC3 (configuration not stated)	n	n	n	n	54
O=S1(=O)C=CC(Nc2ccccc2)C1 (configuration not stated)	x	n	x	x	x
CCCCNC(=O)C(c1ccc(OCC(=O)OC)c(C(=O)OC)c1)N(CCC1=CCCCC1)C(=O)CCCCCN1C(=O)NC(c2ccc(-c3ccccc3)cc2)C(C(=O)OCc2ccccc2)=C1C (configuration not stated)	x	n	x	x	x
CCOC(=O)c1cc2cc(OC)ccc2nc1C	x	n	x	x	x
O=C(NCCc1ccc(Cl)cc1)c1cnc2n(c1=O)CCS2	n	n	n	n	n
COc1ccc(-c2nnc(-c3ccc(OCC(C)C)cc3)o2)cc1	x	n	x	x	x
CCN(CC)c1ccc(NC(=O)c2ccccc2F)cc1	n	n	70.3	n	73.8
O=C(NCCN1CCOCC1)c1cc(-c2cccs2)on1	n	n	68	n	n
CCOc1ccc(C(=O)Nc2ccc(Cl)cn2)cc1Cl	n	n	86.3	n	n
Cc1nn(-c2nc3ccccc3[nH]2)c(N)c1-c1ccccc1	n	n	54.3	n	n
COc1ccc(NC2CC(=O)N(c3ccccc3)C2=O)cc1 (configuration not stated)	n	n	n	n	56.9
COC(=O)c1ccc(C(NC(=O)OCc2ccccc2)/C(I)=C/[C@@H](C)C(=O)NCc2ccc(C)o2)cc1 (some centres not stated)	x	n	x	x	x
COc1ccc(-c2noc(CSc3ccccc3)n2)cc1OC	n	n	n	n	68
COCCOC(=O)c1[nH]c2c(c1C)C(=O)C(C(=O)OC)C(C)C2 (configuration not stated)	n	n	55.9	n	n
C/C(=N\O)c1ccc2[nH]ccc2c1	n	n	n	n	n
SMILES	TNAP act DEA	MT1-MMP txn act	RORA act	MMP13 inh	SF1 activator
Cc1ccc(-n2ncc3c(=O)n(-c4ccc(C)c(C)c4)c(C)nc32)cc1	n	n	n	n	n
COC(=O)[C@@]1(Cc2ccccc2)[C@H]2c3cc(C(=O)N(C)C)n(CCN4CCNC4=O)c3C[C@H]2CN1C(=O)c1ccccc1	x	n	x	x	x
Cc1ccc(N2C(=O)c3ccccc3C2=O)cc1C	n	n	x	x	x
CCSc1nnc(NC(=O)COc2ccc3ccccc3c2)s1	x	n	x	x	x
C/C(=N\O)c1ccc2c3c([nH]c2c1)CCCC3	n	n	54.1	n	64.1
CCCc1cc(C(=O)NCc2cccs2)no1	n	n	n	n	50.1
COC(=O)C1C(=O)c2c([nH]c(C(=O)OC3CCCCCC3)c2C)CC1C (configuration not stated)	n	n	73.9	n	n
COc1ccccc1-c1cc(C(=O)NC(C)c2ccccc2)no1 (configuration not stated)	n	n	n	n	n
CC1=C(C(=O)OCc2ccccc2)C(c2cccc3ccccc23)NC(=O)N1CCCC(=O)O (configuration not stated)	x	n	x	x	x
CCN(CC)c1ccc(NC(=O)c2cc(Cl)ccc2OC)cc1	x	n	x	x	x
CNC(=O)[C@]1(C)C[C@H]1[C@H](NC(=O)[C@]1(C)C[C@H]1[C@H](NC(=O)OCc1ccccc1)c1ccccc1)c1ccccc1	x	n	x	x	x
Clc1ccccc1OCCn1cnc2ccccc21	n	n	51.1	n	n
CC(CC(=O)c1cccs1)CC(=O)c1cccs1	n	n	74	n	74
CCCc1nc(-c2ccc(-c3ccc(F)cc3)cc2)no1	n	n	n	n	53.3
COC(=O)[C@@]1(Cc2ccc(F)cc2)[C@H]2c3cc(C(=O)N4CCCC4)n(Cc4ccccn4)c3C[C@H]2CN1C(=O)c1ccccc1	x	n	x	x	x
CNC(=O)c1c(NC(=O)c2nc3ccccc3s2)sc2c1CCC2	n	n	96.0	n	72.5
